Seven compounds from ChEMBL document CHEMBL1156527, “Potent D-peptide inhibitors of HIV-1 entry” (Proc Natl Acad Sci U S A, 2007) can be followed below.

Series [1] concerns Human immunodeficiency virus 1. The series can be described thus: Antiviral activity against HIV1 HXB2 in HOS-CD4-CXCR4 cells by viral infectivity assay. It is filed as functional, organism-based. To be noted: Human immunodeficiency virus 1, HXB2. In outline: (§1)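 Single-cycle pseudovirion entry assay. HXB2 pseudovirions were used on HOS-CD4-CXCR4 cells, and BaL or JRFL on HOS-CD4-CCR5 cells. 8 μg/ml DEAE-Dextran served as fusion enhancer, and medium was changed ≈24 h post-infection. DMSO-dissolved samples were run at 1% final DMSO against a 1% DMSO uninhibited control. IC50 comes from duplicate assays. Toxicity was checked microscopically and by luciferase with VSV-G pseudotyped virions, where a >10% loss meant toxicity.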

The subject of series [2] is Human immunodeficiency virus 1. The series can be described thus: Antiviral activity against HIV1 JRFL in HOS-CD4-CCR5 cells by viral infectivity assay. The format is functional, organism-based. The note with it: Human immunodeficiency virus 1, JRFL. In outline:
as §1

Series [3] in a line: Binding affinity to HIV1 N-trimer gp41 mimic IZN36 by surface plasmon resonance analysis. (In general: SPR reads the build-up and loss of mass on a sensor chip optically.)
For series [4], the system named is Human immunodeficiency virus 1. The series can be described thus: Antiviral activity against HIV1 BaL in HOS-CD4-CCR5 cells by viral infectivity assay. To be noted: Human immunodeficiency virus 1, BaL. The format is functional, organism-based. In outline: as §1
Series [5] concerns HOS. The series is described as follows: Cytotoxicity in VSV-G pseudotyped virion infected human HOS-CD4-CXCR4 cells assessed as luciferase level at 100 uM after 24 hrs. The format is cell-based. In outline:
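Single-cycle infection in HOS-CD4 target cells with VSV-G-pseudotyped luciferase virions in the presence of peptide, using 8 μg/ml DEAE-Dextran as fusion enhancer. Media were changed about 24 h after infection. DMSO-dissolved samples were run at 1% final DMSO against a 1% DMSO uninhibited control. A luciferase drop of more than 10% counted as cytotoxicity, alongside microscopic inspection at about 24 h.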

The test system of series [6] is Human immunodeficiency virus 1. The series can be described thus: Antiviral activity against HIV1 JRFL in HOS-CD4-CCR5 cells at 100 uM by viral infectivity assay. It is filed as functional, organism-based. In a few lines:
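JRFL pseudovirions were tested in single-cycle infection of HOS-CD4-CCR5 cells with 8 μg/ml DEAE-Dextran and a medium change ≈24 h post-infection. Inhibition was scored at 100 μM. DMSO-dissolved samples were at 1% final DMSO, normalized to a 1% DMSO control.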

pIC50, pKd: −log10 of the molar value. Activity calls are given as the source filed them. The calls are words filed in the database; no cut-off is given here.

As to `CC(C)C[C@@H](NC(=O)[C@@H](Cc1c[nH]c2ccccc12)NC(=O)[C@@H](CCC(N)=O)NC(=O)[C@@H](Cc1c[nH]c2ccccc12)NC(=O)[C@@H](CCC(=O)O)NC(=O)[C@@H](CCCCN)NC(=O)[C@@H](Cc1ccc(O)cc1)NC(=O)[C@@H](CC(=O)O)NC(=O)[C@@H](CS)NC(=O)[C@@H](C)NC(=O)CNC(=O)[C@H](N)CCCCN)C(=O)N[C@H](CS)C(=O)N[C@H](C)C(=O)N[C@H](C)C(=O)O`, the pIC50 (in general, −log10 of the IC50, conventionally taken in molar units) was 5.77 in series [1] and 3.96 in series [2]. Further, the pKd (commonly the negative decadic logarithm of the Kd, by convention in mol/L) in series [3] is 6.77.

For `CC(C)C[C@@H](NC(=O)[C@@H](Cc1c[nH]c2ccccc12)NC(=O)[C@@H](CCC(N)=O)NC(=O)[C@@H](Cc1c[nH]c2ccccc12)NC(=O)[C@@H](CCC(=O)O)NC(=O)[C@H]1CCCN1C(=O)[C@@H](Cc1ccc(O)cc1)NC(=O)[C@@H](CC(=O)O)NC(=O)[C@@H](CS)NC(=O)[C@@H](C)NC(=O)CNC(=O)[C@H](N)CCCCN)C(=O)N[C@H](CS)C(=O)N[C@H](C)C(=O)N[C@H](C)C(=O)O`, the pIC50 in series [1] is 6.21; in series [4], 5.66; in series [2], 4.62. Further, the pKd in series [3] is 7.10.

With `CC(C)C[C@@H](NC(=O)[C@@H](Cc1c[nH]c2ccccc12)NC(=O)[C@@H](CCCNC(=N)N)NC(=O)[C@@H](Cc1c[nH]c2ccccc12)NC(=O)[C@@H](CCC(=O)O)NC(=O)[C@H]1CCCN1C(=O)[C@@H](CO)NC(=O)[C@@H](CCC(=O)O)NC(=O)[C@@H](CS)NC(=O)[C@@H](C)NC(=O)CNC(=O)[C@@H](CCCCN)NC(=O)[C@H](N)CCCCN)C(=O)N[C@H](CS)C(=O)N[C@H](C)C(=O)N[C@H](C)C(=O)O`, the pIC50 in series [1] was 5.66.

In the case of `CC(C)C[C@@H](NC(=O)[C@@H](Cc1c[nH]c2ccccc12)NC(=O)[C@@H](CCCNC(=N)N)NC(=O)[C@@H](Cc1c[nH]c2ccccc12)NC(=O)[C@@H](CCC(=O)O)NC(=O)[C@H]1CCCN1C(=O)[C@@H](Cc1ccc(O)cc1)NC(=O)[C@@H](CC(=O)O)NC(=O)[C@@H](CS)NC(=O)[C@@H](C)NC(=O)CNC(=O)[C@H](N)CCCCN)C(=O)N[C@H](CS)C(=O)N[C@H](C)C(=O)N[C@H](C)C(=O)O`, the results for the pIC50 in series [1] and in series [2] were 5.89 and 4.18, respectively. Also, the pKd in series [3] was 6.89.

`CC(C)C[C@@H](NC(=O)[C@@H](Cc1c[nH]c2ccccc12)NC(=O)[C@@H](CCCNC(=N)N)NC(=O)[C@@H](Cc1c[nH]c2ccccc12)NC(=O)[C@@H](CCC(=O)O)NC(=O)[C@H]1CCCN1C(=O)[C@@H](Cc1ccc(O)cc1)NC(=O)[C@@H](CC(=O)O)NC(=O)[C@@H](CS)NC(=O)[C@@H](C)NC(=O)CNC(=O)[C@@H](CCCCN)NC(=O)[C@H](N)CCCCN)C(=O)N[C@H](CS)C(=O)N[C@H](C)C(=O)N[C@H](C)C(=O)O`: in series [1], the pIC50 was 5.59. In series [3], this compound had a pKd of 6.77.

Consider `CC(C)C[C@@H](NC(=O)[C@@H](CC(C)C)NC(=O)[C@@H](CCC(=O)O)NC(=O)[C@@H](CS)NC(=O)[C@@H](C)NC(=O)CNC(=O)[C@@H](CCCCN)NC(=O)[C@H](N)CCCCN)C(=O)NCC(=O)N[C@H](Cc1c[nH]c2ccccc12)C(=O)N[C@H](CCC(=O)O)C(=O)N[C@H](Cc1c[nH]c2ccccc12)C(=O)N[C@H](C)C(=O)N[C@H](Cc1c[nH]c2ccccc12)C(=O)N[C@H](CC(C)C)C(=O)N[C@H](CS)C(=O)N[C@H](C)C(=O)N[C@H](C)C(=O)O`, for which the Activity result in series [5] is on record as “Toxic”. Besides, the negative-log IC50 (pIC50) in series [1] is 5.02; in series [4], 4.92; in series [2], less than 4.60. For the same compound, in series [3], the pKd was 5.15.

Consider `CC(C)C[C@@H](NC(=O)[C@@H](Cc1c[nH]c2ccccc12)NC(=O)[C@@H](CCCNC(=N)N)NC(=O)[C@@H](Cc1c[nH]c2ccccc12)NC(=O)[C@@H](CCC(=O)O)NC(=O)[C@H]1CCCN1C(=O)[C@@H](CO)NC(=O)[C@@H](CCC(=O)O)NC(=O)[C@H](CS)NC(=O)[C@@H](C)NC(=O)CNC(=O)[C@@H](CCCCN)NC(=O)[C@H](N)CCCCN)C(=O)N[C@@H](CS)C(=O)N[C@H](C)C(=O)N[C@H](C)C(=O)O`, for which the result in series [6] was inactive.
